The source of these data is ChEMBL document CHEMBL1128319, “Cyclosporin analogs modified in the 3,7,8-positions: substituent effects on peptidylprolyl isomerase inhibition and immunosuppressive activity are nonadditive” (J Med Chem, 1995).

One assay relates to Jurkat. As to the kind of experiment: The compound was tested in vitro for inhibition of IL-2 release stimulated with PMA/ionomycin by Jurkat cells. The assay is classed as functional, cell-based. The note with it: Homo sapiens. The method in brief:
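Jurkat cells at 2 × 10⁵/mL in RPMI-10 (10% heat-inactivated calf serum) with serial compound dilutions, stimulated with PMA 1000 ng/mL plus ionomycin 125 ng/mL, incubated overnight. IL-2 in supernatants quantified by ELISA.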

For a further assay, the species on record is Mus musculus. As to the kind of experiment: The compound was tested in vitro for inhibition of proliferation in BDF1 mouse spleen cells stimulated with concanavalin A (ConA). The assay is classed as functional. The method in brief:
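BDF1 mouse spleen cells, 5 × 10⁶/mL in RPMI-10, given compound dilutions and Con A 5 μg/mL. Cultured 72 h at 37 °C, 5% CO₂, with [³H]thymidine 0.5 μCi over the last 16 h. Incorporated radioactivity counted by scintillation. Quadruplicate means used; viability checked by trypan blue. IC50 derived.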

On to `C/C=C/CC(C)[C@@H](O)[C@H]1C(=O)N[C@@H](CC)C(=O)N(C)CC(=O)N(C)[C@@H](CC(C)C)C(=O)N[C@@H](C(C)C)C(=O)N(C)[C@@H](CC(C)C)C(=O)N[C@@H](Cc2ccccc2)C(=O)N[C@H](CO)C(=O)N(C)[C@@H](CC(C)C)C(=O)N(C)[C@@H](CC(C)C)C(=O)N(C)[C@@H](C(C)C)C(=O)N1C` (some centres not stated), for which the results for the IC50 in the assay on Jurkat and in the assay filed under Mus musculus were 21 nM and 105 nM, respectively.

Take `C/C=C/CC(C)[C@@H](O)[C@H]1C(=O)N[C@@H](CC)C(=O)N(C)CC(=O)N(C)[C@@H](CC(C)C)C(=O)N[C@@H](C(C)C)C(=O)N(C)[C@@H](CC(C)C)C(=O)N[C@@H](Cc2ccccc2)C(=O)N[C@H](C)C(=O)N(C)[C@@H](CC(C)C)C(=O)N(C)[C@@H](CC(C)C)C(=O)N(C)[C@@H](C(C)C)C(=O)N1C` (some centres not stated): the IC50 (commonly the midpoint of a concentration-inhibition curve) in the assay on Jurkat was determined as 107 nM; in the assay listed under Mus musculus it was 248 nM.

For the compound `C/C=C/CC(C)C(O)[C@H]1C(=O)N[C@@H](CC)C(=O)N(C)[C@H](C)C(=O)N(C)[C@@H](CC(C)C)C(=O)N[C@@H](C(C)C)C(=O)N(C)[C@@H](CC(C)C)C(=O)N[C@@H](Cc2ccccc2)C(=O)N[C@H](C)C(=O)N(C)[C@@H](CC(C)C)C(=O)N(C)[C@@H](CC(C)C)C(=O)N(C)[C@@H](C(C)C)C(=O)N1C` (some centres not stated), the IC50 in the assay on Jurkat was 62 nM; in the assay listed under Mus musculus it was 142 nM.

Turning to `C/C=C/C[C@@H](C)[C@@H](O)[C@H]1C(=O)N[C@@H](CC)C(=O)N(C)CC(=O)N(C)[C@@H](CC(C)C)C(=O)N[C@@H](C(C)C)C(=O)N(C)C(CC(C)C)C(=O)N[C@@H](C)C(=O)N[C@H](C)C(=O)N(C)C(CC(C)C)C(=O)N(C)[C@@H](CC(C)C)C(=O)N(C)C(C(C)C)C(=O)N1C` (single isomer, unassigned) [CYCLOSPORINE], in the assay on Jurkat, half-maximal inhibition (IC50) required 12 nM.
